Activity calls are given as the source filed them. No cut-off for these calls is given here.
What was measured:
[1] = molecular target: Transient receptor potential cation channel subfamily V member 1 (Homo sapiens, UniProt Q8NER1); assay: Antagonist activity at human TRPV1 assessed as inhibition of capsaicin-induced receptor activation by FLIPR assay; format: functional
Procedure, shortened: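 Human TRPV1 activated by capsaicin; inhibition read by FLIPR. IC50 is the mean of ≥3 experiments.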

[2] = molecular target: Transient receptor potential cation channel subfamily V member 1 (Rattus norvegicus, UniProt O35433); format: functional, tissue-based, Sprague-Dawley, Dorsal root ganglion
Rattus norvegicus [3] = organism: Rattus norvegicus; conditions: 20 mg/kg
[4] = Metabolic stability in rat liver microsomes assessed as compound remaining after 10 min; format: ADME, Microsome; conditions: read-out: Stability
Liver microsomes = assay: Metabolic stability in human liver microsomes assessed per mg of protein after 1 hr
Rattus norvegicus [5] = assay: Antiinflammatory activity in Sprague-Dawley rat assessed as inhibition of carrageenan-induced thermal hyperalgesia at 3 mg/kg, po administered 3.5 hrs after carrageenan challenge measured after 5 hrs; format: functional
Procedure, shortened: (§1)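 Rat carrageenan-induced thermal hyperalgesia. Dosed orally as a suspension in 0.5% methocel; % inhibition reported at each dose.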

Rattus norvegicus [6] = assay: Antiinflammatory activity in Sprague-Dawley rat assessed as inhibition of carrageenan-induced thermal hyperalgesia at 1 mg/kg, po administered 3.5 hrs after carrageenan challenge measured after 5 hrs; format: functional; procedure, shortened: as §1
Rattus norvegicus [7] = assay: Plasma concentration in Sprague-Dawley rat carrageenan-induced thermal hyperalgesia model at 3 mg/kg, po; format: ADME, organism-based; set-up: dose 3 mg/kg, route oral; conditions: in vivo
Procedure, shortened: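 Rats given compound orally as a suspension in 0.5% methocel in the carrageenan-induced thermal hyperalgesia model. Plasma sampled immediately after the CITH experiment.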

Rattus norvegicus [8] = assay: Plasma concentration in Sprague-Dawley rat carrageenan-induced thermal hyperalgesia model at 1 mg/kg, po; format: ADME, organism-based; set-up: dose 1 mg/kg, route oral; conditions: in vivo
Procedure, shortened: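 Plasma sampled immediately after the carrageenan thermal hyperalgesia experiment, following oral dosing as a suspension in 0.5% methocel.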

Rattus norvegicus [9] = assay: Antiinflammatory activity in Sprague-Dawley rat assessed as inhibition of carrageenan-induced thermal hyperalgesia at 0.3 mg/kg, po administered 3.5 hrs after carrageenan challenge measured after 5 hrs; format: functional; procedure, shortened: as §1

Chain of Transient receptor potential cation channel subfamily V member 1 (Homo sapiens, UniProt Q8NER1) (Q8NER1 whole entry): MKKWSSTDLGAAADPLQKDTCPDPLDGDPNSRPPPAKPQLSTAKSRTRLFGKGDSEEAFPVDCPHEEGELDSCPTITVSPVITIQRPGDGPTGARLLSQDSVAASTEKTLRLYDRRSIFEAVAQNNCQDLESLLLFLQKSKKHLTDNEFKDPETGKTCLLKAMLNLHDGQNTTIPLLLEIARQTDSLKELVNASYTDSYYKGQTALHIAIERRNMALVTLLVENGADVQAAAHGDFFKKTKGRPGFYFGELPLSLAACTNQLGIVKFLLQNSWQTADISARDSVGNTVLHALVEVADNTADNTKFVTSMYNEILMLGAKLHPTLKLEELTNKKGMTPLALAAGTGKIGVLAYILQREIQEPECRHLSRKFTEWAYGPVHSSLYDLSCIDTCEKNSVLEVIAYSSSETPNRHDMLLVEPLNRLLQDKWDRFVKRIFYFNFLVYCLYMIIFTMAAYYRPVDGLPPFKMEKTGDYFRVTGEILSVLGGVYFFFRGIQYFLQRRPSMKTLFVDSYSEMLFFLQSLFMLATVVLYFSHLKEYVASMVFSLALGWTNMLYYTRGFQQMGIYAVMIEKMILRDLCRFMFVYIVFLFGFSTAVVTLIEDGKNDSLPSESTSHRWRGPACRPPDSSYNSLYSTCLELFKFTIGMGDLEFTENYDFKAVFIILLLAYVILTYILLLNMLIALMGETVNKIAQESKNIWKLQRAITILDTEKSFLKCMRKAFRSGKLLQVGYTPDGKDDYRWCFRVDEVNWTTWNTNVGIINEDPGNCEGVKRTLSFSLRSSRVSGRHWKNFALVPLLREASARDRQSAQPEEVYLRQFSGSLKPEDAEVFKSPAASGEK
Chain of Transient receptor potential cation channel subfamily V member 1 (Rattus norvegicus, UniProt O35433) (O35433 whole entry): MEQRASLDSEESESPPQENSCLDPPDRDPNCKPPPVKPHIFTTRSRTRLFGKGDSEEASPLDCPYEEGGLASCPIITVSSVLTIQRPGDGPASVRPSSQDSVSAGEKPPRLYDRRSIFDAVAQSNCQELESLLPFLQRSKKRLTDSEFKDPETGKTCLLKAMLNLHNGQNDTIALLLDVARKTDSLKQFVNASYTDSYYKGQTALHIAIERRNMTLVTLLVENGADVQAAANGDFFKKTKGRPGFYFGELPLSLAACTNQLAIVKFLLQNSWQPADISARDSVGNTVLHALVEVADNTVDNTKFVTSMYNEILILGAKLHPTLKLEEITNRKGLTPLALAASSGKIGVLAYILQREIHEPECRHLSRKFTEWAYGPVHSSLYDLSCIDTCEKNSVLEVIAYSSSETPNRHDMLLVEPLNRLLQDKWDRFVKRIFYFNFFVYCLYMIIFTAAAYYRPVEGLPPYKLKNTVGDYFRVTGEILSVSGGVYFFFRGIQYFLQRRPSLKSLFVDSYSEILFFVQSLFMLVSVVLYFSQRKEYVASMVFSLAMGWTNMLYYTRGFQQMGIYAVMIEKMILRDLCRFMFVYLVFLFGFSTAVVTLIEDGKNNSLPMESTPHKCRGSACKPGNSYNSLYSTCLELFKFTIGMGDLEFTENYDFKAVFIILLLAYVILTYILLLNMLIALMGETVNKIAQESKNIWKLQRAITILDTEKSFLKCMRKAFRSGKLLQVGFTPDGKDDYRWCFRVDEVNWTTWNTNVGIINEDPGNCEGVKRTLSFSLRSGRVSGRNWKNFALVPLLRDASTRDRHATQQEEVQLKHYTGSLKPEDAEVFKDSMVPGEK

Compound: O=C(O)c1cnc(-c2cnc3c(Nc4ccc(C(F)(F)F)cn4)ccnc3n2)c(C(F)(F)F)c1
- IC50 [1]: 27 nM
- IC50 [2]: Not Active

Compound: FC(F)(F)c1ccc(Nc2ccnc3nc(-c4nnccc4C(F)(F)F)ccc23)nc1
- IC50 [1]: 8.4 nM
- IC50 ([2]; read-out: IC50): 7.1 nM

Compound: N#Cc1nc(Nc2ccnc3nc(-c4ncccc4C(F)(F)F)ccc23)ncc1C(F)(F)F
- IC50 [1]: 25.4 nM
- IC50 [2]: Not Active

Compound: C[C@@H]1CN(c2ncccc2C(F)(F)F)CCN1C(=O)Nc1ccc(C(F)(F)F)cc1
- INH (Inhibition of MAOB): 17 nM

Compound: FC(F)(F)c1csc(Nc2ccnc3nc(-c4ncccc4C(F)(F)F)ccc23)n1
- IC50 [1]: 47 nM
- IC50 [2]: Not Active

Compound: O=C(O)c1nc(Nc2ccnc3nc(-c4ncccc4C(F)(F)F)ccc23)ncc1C(F)(F)F
- IC50 [1]: 1450 nM
- IC50 [2]: Not Active

Compound: COc1ccc2cc([C@H](C)C(=O)O)ccc2c1
- inhibition (Rattus norvegicus [3]): Active

Compound: N#Cc1cnc(-c2cnc3c(Nc4ccc(C(F)(F)F)cn4)ccnc3n2)c(C(F)(F)F)c1
- IC50 [1]: 15 nM
- IC50 [2]: Not Active

Compound: FC(F)(F)c1cnc(Nc2ccnc3nc(-c4ncccc4C(F)(F)F)ccc23)cn1
- IC50 [1]: 5.5 nM
- IC50 ([2]; read-out: IC50): 6.3 nM

Compound: FC(F)(F)c1ccc(Nc2ccnc3nc(-c4ncncc4C(F)(F)F)ccc23)nc1
- IC50 [1]: 134 nM
- IC50 [2]: Not Active

Compound: FC(F)(F)c1ccc(Nc2ccnc3nc(-c4ncsc4C(F)(F)F)ccc23)nc1
- remaining at 10 min [4]: 100%
- Stability (Liver microsomes): 356 pmol
- IC50 [1]: 12 nM
- IC50 [2]: Not Active

Compound: FC(F)(F)c1cnc(Nc2ccnc3nc(-c4ncccc4C(F)(F)F)ccc23)nc1
- remaining at 10 min [4]: 100%
- inhibition in vivo at 3 mg/kg (Rattus norvegicus [5]): 78%
- Stability (Liver microsomes): 204 pmol
- IC50 [1]: 4.4 nM
- IC50 ([2]; read-out: IC50): 4.6 nM

Compound: FC(F)(F)c1ccc(Nc2ccnc3nc(-c4ccncc4C(F)(F)F)ccc23)nc1
- IC50 [1]: 161 nM
- IC50 [2]: Not Active

Compound: FC(F)(F)c1ccc(Nc2ccnc3nc(-c4ncccc4C(F)(F)F)ccc23)nc1
- remaining at 10 min [4]: 100%
- inhibition in vivo at 3 mg/kg (Rattus norvegicus [5]): 115%
- Stability (Liver microsomes): 169 pmol
- inhibition in vivo at 1 mg/kg (Rattus norvegicus [6]): 66%
- IC50 ([2]; read-out: IC50): 3.2 nM
- concentration (Rattus norvegicus [7]): 1400 nM
- INH (Inhibition of MAOB): 2.2 nM
- concentration (Rattus norvegicus [8]): 300 nM

Compound: FC(F)(F)c1ccc(Nc2ccnc3nc(-c4ncccc4C(F)(F)F)cnc23)nc1
- remaining at 10 min [4]: 100%
- inhibition in vivo at 3 mg/kg (Rattus norvegicus [5]): 134%
- Stability (Liver microsomes): < 5 pmol
- inhibition in vivo at 0.3 mg/kg (Rattus norvegicus [9]): 85%
- IC50 [1]: 0.2 nM
- IC50 [2]: Not Active

Compound: FC(F)(F)c1ccc(Nc2ccnc3nc(-c4ncc(Br)cc4C(F)(F)F)cnc23)nc1
- IC50 [1]: 30 nM
- IC50 [2]: Not Active

Compound: NC(=O)c1ccnc(-c2ccc3c(Nc4ccc(C(F)(F)F)cn4)ccnc3n2)c1C(F)(F)F
- IC50 [1]: 13 nM
- IC50 [2]: Not Active

Compound: O=C(O)c1ccnc(-c2ccc3c(Nc4ccc(C(F)(F)F)cn4)ccnc3n2)c1C(F)(F)F
- IC50 [1]: 607 nM
- IC50 [2]: Not Active

Compound: FC(F)(F)c1cnc(Nc2ccnc3nc(-c4ncccc4C(F)(F)F)ccc23)nc1Cl
- IC50 [1]: 81 nM
- IC50 [2]: Not Active

Compound: NC(=O)c1nc(Nc2ccnc3nc(-c4ncccc4C(F)(F)F)ccc23)ncc1C(F)(F)F
- IC50 [1]: 48.7 nM
- IC50 [2]: Not Active
